Laboratory results published in ChEMBL document CHEMBL1149303 (J Med Chem, 2004).
The source made the active and inactive calls. The rule behind the calls is not given here.

Tests used:
[1] = tested on: Rattus norvegicus; assay: Antiinflammatory activity against carrageenan-induced oedema in Wistar rat paw at 3 mg/kg, ip after 3 hrs relative to control; type: functional; details: route intraperitoneal
Outline: (§1)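 Wistar rats (250 g) got the drug ip from a 10 mg/mL DMSO solution. 1 h later, 0.1 mL of 1% λ-carrageenan was injected into the plantar region of the right paw. After 3 h the rats were euthanized with nembutal (100 mg/kg), and paws were cut at the ankle and weighed. Swelling inhibition is given as % vs the control group (6 rats/group, mean ± SEM).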

[2] = tested on: Rattus norvegicus; assay: Antiinflammatory activity against carrageenan-induced oedema in Wistar rat paw at 10 mg/kg, ip after 3 hrs relative to control; type: functional; details: route intraperitoneal; outline: as §1
[3] = tested on: Rattus norvegicus; assay: Antiinflammatory activity against carrageenan-induced oedema in Wistar rat paw at 30 mg/kg, ip after 3 hrs relative to control; type: functional; details: route intraperitoneal; outline: as §1
[4] = target: T1, Prostaglandin G/H synthase 2 (Homo sapiens, UniProt P35354); type: tissue-based, Blood
T1 sequence (P35354 whole entry): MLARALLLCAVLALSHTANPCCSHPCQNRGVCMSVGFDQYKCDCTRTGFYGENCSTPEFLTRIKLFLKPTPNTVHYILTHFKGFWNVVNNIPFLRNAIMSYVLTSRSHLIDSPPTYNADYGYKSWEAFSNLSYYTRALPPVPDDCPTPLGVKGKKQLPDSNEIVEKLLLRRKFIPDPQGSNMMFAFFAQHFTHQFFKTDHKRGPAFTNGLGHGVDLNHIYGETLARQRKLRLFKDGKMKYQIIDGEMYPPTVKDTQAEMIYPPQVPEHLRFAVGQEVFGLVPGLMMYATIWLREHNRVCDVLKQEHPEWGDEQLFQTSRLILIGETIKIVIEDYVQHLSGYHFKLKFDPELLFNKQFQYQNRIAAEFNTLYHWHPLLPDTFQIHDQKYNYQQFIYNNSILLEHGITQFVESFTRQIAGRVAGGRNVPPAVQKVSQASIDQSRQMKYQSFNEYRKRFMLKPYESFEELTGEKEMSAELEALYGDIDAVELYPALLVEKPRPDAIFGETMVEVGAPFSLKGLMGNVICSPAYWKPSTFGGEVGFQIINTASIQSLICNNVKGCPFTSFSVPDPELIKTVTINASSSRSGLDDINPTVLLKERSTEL

[5] = organism: Homo sapiens; assay: Selectivity ratio of IC50 for human COX1 to IC50 for human COX2
Outline: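 Human whole blood, each compound tested in triplicate at 0.01–100 µmol/L final, vehicle DMSO. COX-1: blood preincubated 15 min at 37 °C, stimulated with calcium ionophore A-23,187 for 15 min, serum TXB2 by EIA. COX-2: heparinized blood preincubated 15 min, then LPS (100 µg/mL final, E. coli B4) for 24 h at 37 °C, plasma PGE2 by EIA. Ratio taken as IC50 COX-1/IC50 COX-2.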

[6] = target: Prostaglandin G/H synthase 1 (Homo sapiens, UniProt P23219)
Prostaglandin G/H synthase 1, sequence (P23219 whole entry): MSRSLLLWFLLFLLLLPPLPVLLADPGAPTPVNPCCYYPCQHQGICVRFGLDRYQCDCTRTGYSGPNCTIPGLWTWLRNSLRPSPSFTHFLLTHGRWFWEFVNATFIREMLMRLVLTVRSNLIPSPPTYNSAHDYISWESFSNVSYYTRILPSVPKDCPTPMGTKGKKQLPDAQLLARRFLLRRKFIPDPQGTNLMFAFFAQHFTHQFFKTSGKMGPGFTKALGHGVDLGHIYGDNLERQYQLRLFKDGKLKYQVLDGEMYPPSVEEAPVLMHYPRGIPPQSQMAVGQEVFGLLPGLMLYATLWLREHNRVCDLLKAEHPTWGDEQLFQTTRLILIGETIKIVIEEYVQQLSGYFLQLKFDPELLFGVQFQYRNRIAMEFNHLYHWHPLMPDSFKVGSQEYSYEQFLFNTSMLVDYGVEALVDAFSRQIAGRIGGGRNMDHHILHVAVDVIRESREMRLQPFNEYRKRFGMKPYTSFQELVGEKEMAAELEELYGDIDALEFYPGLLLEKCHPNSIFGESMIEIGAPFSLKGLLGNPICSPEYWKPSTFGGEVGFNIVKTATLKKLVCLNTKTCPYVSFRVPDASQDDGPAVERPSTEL

[7] = tested on: Rattus norvegicus; assay: Lethality in Wistar rat at 30 mg/kg, ip in carrageenan-induced paw oedema model; type: functional, organism-based; design: dose 30 mg/kg
Outline: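 Wistar rats (250 g) were dosed ip from a 10 mg/mL DMSO solution, 1 h before 0.1 mL of 1% λ-carrageenan in the right hind paw. Deaths were noted over the following 3 h paw-oedema period in groups of six rats.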

[8] = Dissociation constant, pKa by sulfonamide/sulfonamidate equilibrium; type: physicochemical
Outline: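 pKa was determined by UV spectrophotometry, to assign each compound's ionic state at pH 7.4.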

[9] = Dissociation constant, pKa by pyridinium/pyridine equilibrium; type: physicochemical
Outline: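 Ionisation constant measured by UV spectrophotometry.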

| Compound | inhibition in vivo at 3 mg/kg [1] [%] | inhibition in vivo at 10 mg/kg [2] [%] | inhibition in vivo at 30 mg/kg [3] [%] | IC50 [4] [µM] | Ratio IC50 [5] | IC50 [6] [µM] | Activity [7] | pKa [8] | pKa [9] |
| --- | --- | --- | --- | --- | --- | --- | --- | --- | --- |
| CS(=O)(=O)Nc1ccc([N+](=O)[O-])cc1Oc1ccccc1 [NIMESULIDE] | 23.7 | 40.2 | 44.3 |  |  |  |  |  |  |
| O=S(=O)(Nc1ccncc1Oc1ccc(Cl)cc1Cl)C(F)(F)F |  |  |  | 2.55 | 0.54 | 1.37 |  |  |  |
| CS(=O)(=O)Nc1ccncc1Oc1ccc(Cl)cc1 | 28.7 | 35.1 |  | 1.87 | 0.77 | 1.45 | Active | < 4 | 7.97 |
| CN(c1ccccc1)c1cnccc1NS(=O)(=O)C(F)(F)F |  |  |  | 47.6 | 0.097 | 4.63 |  |  |  |
| O=S(=O)(Nc1ccncc1Oc1cc(Cl)cc(Cl)c1)C(F)(F)F |  |  |  | > 100 |  | > 100 |  |  |  |
| CCS(=O)(=O)Nc1ccncc1Oc1ccc(Cl)cc1 |  |  |  | 3.28 | 0.75 | 2.44 |  | < 4 | 7.98 |
| CCS(=O)(=O)Nc1ccncc1Oc1ccccc1 |  |  |  | 14.1 | 0.38 | 5.34 |  |  |  |
| O=S(=O)(Nc1ccncc1Oc1ccc(Cl)cc1)C(F)(F)F |  |  |  | 1.53 | 0.24 | 0.36 |  | < 1 | 6.71 |
| O=S(=O)(Nc1ccncc1Oc1ccc(Br)cc1)C(F)(F)F | 5 | 8.33 | 36.7 | 13.8 | 0.02 | 0.24 |  |  |  |
| O=S(=O)(c1ccccc1)c1cnccc1NS(=O)(=O)C(F)(F)F |  |  |  | > 100 |  | > 100 |  | < 1 | 5.3 |
| CS(=O)(=O)Nc1ccncc1Sc1ccccc1 | 7.44 | 40.7 |  | 1.19 | 3.05 | 3.62 | Active |  |  |
| O=S(=O)(Nc1ccncc1Oc1cccc(Cl)c1)C(F)(F)F |  |  |  | > 100 |  | 2.27 |  |  |  |
| CS(=O)(=O)Nc1ccncc1S(=O)(=O)c1ccccc1 |  |  |  | > 100 |  | > 100 |  |  |  |
| CS(=O)(=O)Nc1ccncc1Oc1cccc(Cl)c1 | 10.9 | 21 |  | 1.99 | 5.45 | 10.9 | Active | < 4 | 7.74 |
| O=S(=O)(Nc1ccncc1[S+]([O-])c1ccccc1)C(F)(F)F (stereo not drawn) |  |  |  | > 100 |  | 25.6 |  | < 1 | 5.69 |
| COc1ccc(Oc2cnccc2NS(C)(=O)=O)cc1 |  |  |  | 2.36 | 0.76 | 1.81 |  |  |  |
| COc1ccc(Oc2cnccc2NS(=O)(=O)C(F)(F)F)cc1 |  |  |  | 0.44 | 0.59 | 0.26 |  |  |  |
| CS(=O)(=O)Nc1ccncc1Oc1ccc(Cl)cc1Cl | 20.9 | 15.8 | 32.7 | 0.12 | 5.15 | 0.62 |  | < 4 | 7.81 |
| O=S(=O)(Nc1ccncc1Oc1ccccc1Cl)C(F)(F)F |  |  |  | 0.15 | 1.74 | 0.27 |  |  |  |
| CS(=O)(=O)Nc1ccncc1Oc1cc(Cl)cc(Cl)c1 | 18 | 18 | 21.3 | > 100 |  | > 100 |  |  |  |
| O=S(=O)(Nc1ccncc1Oc1ccccc1)C(F)(F)F | 10.9 | 26 | 46.4 |  |  |  |  | < 1 | 6.81 |
| CCCS(=O)(=O)Nc1ccncc1Oc1ccccc1 |  |  |  | > 100 |  | 18.4 |  |  |  |
| CCCS(=O)(=O)Nc1ccncc1Oc1ccc(Cl)cc1 |  |  |  | 9.69 | 0.24 | 2.3 |  |  |  |
| CS(=O)(=O)Nc1ccncc1Oc1ccc(Br)cc1 |  |  |  | 7.6 | 0.18 | 1.41 |  | < 4 | 7.86 |
| CS(=O)(=O)Nc1ccncc1Oc1ccccc1Cl | 9.47 | 37.5 | 62.8 | 0.13 | 7.92 | 1.03 |  |  |  |
| O=S(=O)(Nc1ccncc1Sc1ccccc1)C(F)(F)F |  |  |  | 0.53 | 0.78 | 0.41 |  | < 1 | 6.54 |
| O=S(=O)(Nc1ccncc1Nc1ccccc1)C(F)(F)F | 22.7 | 34.5 | 44 | 0.09 | 2.03 | 0.18 |  |  |  |
| CS(=O)(=O)Nc1ccncc1Oc1ccccc1 |  |  |  | > 100 |  | 0.41 | Active | 2.98 | 8.13 |
